Screens deposited in PubChem by Broad Institute.
Only a selection was taken, and hits are over-represented in it overall.
GASC1 inh = inhibitors of human demethylase GASC-1 KDM4C | inhibition, % at 12.5 µM | 0.15% of 96,000 active | Q9H3R0 | AID 720574 | GST-KDM4C 2-372, H3K9me3 peptide, LANCE TR-FRET;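 active means mean replicate inhibition above about 25%, with at least 55% of replicates also reaching it, limit read from the data, passing the limit was not always enough; inconclusive means only one of those two conditions met; inactive means neither condition met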
Target sequence (Q9H3R0 2-372 limits assumed): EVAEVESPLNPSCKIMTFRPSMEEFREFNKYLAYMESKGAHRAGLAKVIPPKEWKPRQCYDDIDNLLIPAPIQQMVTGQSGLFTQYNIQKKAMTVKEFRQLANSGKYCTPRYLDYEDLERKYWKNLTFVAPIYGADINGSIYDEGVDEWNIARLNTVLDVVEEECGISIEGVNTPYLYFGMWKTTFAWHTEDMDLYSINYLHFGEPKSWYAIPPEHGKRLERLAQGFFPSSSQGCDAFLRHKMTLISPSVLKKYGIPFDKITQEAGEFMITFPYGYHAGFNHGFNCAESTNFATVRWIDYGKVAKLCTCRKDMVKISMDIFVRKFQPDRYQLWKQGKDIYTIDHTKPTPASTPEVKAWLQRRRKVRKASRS
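System: N-terminal GST-fused human GASC-1 (KDM4C) fragment, residues 2-372; amount: enzyme final amount 10 nM; incubation: reaction 30 min RT, detection step 1 h RT; medium: HEPES buffer, pH 7.5, plus ascorbate; technique: LANCE TR-FRET, Eu antibody, ULight-streptavidin, EDTA, ex 340 nm, em 618/671 nm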
IDH1 R132H inh = IDH1 R132H (human) inhibition. 0.18% of 70,000 active. inhibition, % at 10 µM. AID 624101. IDH1 R132H reductase, diaphorase/resazurin fluorescence, 60 min; in the data active means inhibition above about 34%; inconclusive means no clear call, values can overlap the other calls; inactive means below about 11%
Target sequence (O75874 whole entry R132H): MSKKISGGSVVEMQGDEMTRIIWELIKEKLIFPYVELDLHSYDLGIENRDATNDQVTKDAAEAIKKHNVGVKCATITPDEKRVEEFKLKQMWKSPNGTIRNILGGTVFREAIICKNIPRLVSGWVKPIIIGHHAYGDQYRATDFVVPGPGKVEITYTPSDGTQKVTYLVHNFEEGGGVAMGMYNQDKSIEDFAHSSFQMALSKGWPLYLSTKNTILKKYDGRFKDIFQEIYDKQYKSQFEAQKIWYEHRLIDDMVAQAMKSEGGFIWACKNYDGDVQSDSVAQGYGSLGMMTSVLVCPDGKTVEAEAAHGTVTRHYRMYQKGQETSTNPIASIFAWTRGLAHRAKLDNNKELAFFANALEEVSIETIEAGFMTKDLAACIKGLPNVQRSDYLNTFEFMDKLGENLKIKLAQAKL
T cruzi growth-1 = inhibitors of T. cruzi proliferation; T. cruzi beta-gal in NIH3T3, GalScreen luminescence, 90 h; inhibition, % at 8.34 µM; 5.9% of 77,000 active;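 active means mean inhibition above about 93%, with at least 55% of replicates each passing it, limit read from the data, passing the limit was not always enough; inconclusive means only one of those two conditions holds; inactive means neither condition holds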
T cruzi growth-2 = Trypanosoma cruzi proliferation inhibition; shares compounds with T cruzi growth-1; T. cruzi beta-gal in NIH3T3, GalScreen luminescence, 90 h; inhibition, % at 8.35 µM; 72% of 5,600 active;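 active means mean replicate inhibition above about 95% and at least 55% of replicates individually reaching it, limit read from the data; inconclusive means only one of the two criteria is met; inactive means neither criterion is met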
T cruzi growth-3 = blocks T. cruzi growth in NIH3T3 host cells; shares compounds with T cruzi growth-1; T. cruzi beta-gal in NIH3T3, GalScreen luminescence, 90 h; inhibition, % at 2.09 µM; 21% of 5,600 active; AID 651740;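 active means mean inhibition above about 95%, with at least 55% of replicates also reaching it, limit read from the data; inconclusive means meets just one of the two conditions; inactive means meets neither condition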
NIH3T3 tox = NIH/3T3 (mouse) viability loss | shares compounds with T cruzi growth-1 | NIH/3T3 viability, CellTiter-Glo ATP luminescence, 90 h | cytotoxicity (signal decrease), % at 8.35 µM | 14% of 5,600 active | AID 651742;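 active means mean signal decrease across replicates above about 35% based on untreated-well scatter, with enough replicates individually passing, limit read from the data; inconclusive means no rule stated though some were filed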
NIH3T3 tox 2 = NIH/3T3 (mouse) viability loss. shares compounds with T cruzi growth-1. NIH/3T3 viability, CellTiter-Glo ATP luminescence, 90 h. inhibition, % at 24.9 µM. 56% of 5,600 active. AID 651744;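 active means mean loss of cell viability signal at or above a set limit, and enough replicates individually reaching it; inconclusive means meets only the mean limit or only the replicate share; inactive means meets neither condition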
Of the large screens only hits and unclear results are named; the others gave an inactive call (follow-up assays come after a bar, where shown).

COc1cccc(S(=O)(=O)N(C)C[C@@H]2Oc3cc(C#CCC(C)C)ccc3S(=O)(=O)N([C@H](C)CO)C[C@@H]2C)c1	none
CO[C@@H](CN(C)C(=O)Nc1ccc(F)cc1)[C@@H](C)CN(Cc1ccccc1Cl)[C@@H](C)CO	none
O=S(=O)(c1cccs1)N1CCCCN2[C@H](CO)[C@@H](c3ccc(Br)cc3)[C@H]2C1	none (no result: IDH1 R132H inh)
CC=Cc1ccc2n(c1=O)C[C@@H]1[C@@H](CO)[C@H](C(=O)N3CCc4ccccc4C3)[C@H]2N1CC (mixture of isomers)	none (no result: IDH1 R132H inh)
CN1CCN(C(=O)C[C@@H]2C[C@@H]3c4cc(NS(C)(=O)=O)ccc4O[C@@H]3[C@H](CO)O2)CC1	none
CN1CCN(C(=O)C[C@H]2CC[C@H]3[C@@H](COC[C@@H](O)CN3C(=O)c3ccc(F)cc3)O2)CC1	none (no result: IDH1 R132H inh)
O=C(Nc1cc(F)ccc1F)N1CCCCN2[C@H](C1)[C@@H](c1ccc(-c3ccncc3)cc1)[C@@H]2CO	none (no result: IDH1 R132H inh)
COc1cccc(S(=O)(=O)Nc2ccc3c(c2)OC[C@@H](C)N(Cc2ccccc2F)C[C@@H](C)[C@H](OC)CN(C)C3=O)c1	T cruzi growth-1 96.1 | T cruzi growth-2 105.0 | T cruzi growth-3 inactive | NIH3T3 tox inactive | NIH3T3 tox 2 inactive
COc1ccc(S(=O)(=O)Nc2ccc3c(c2)C(=O)N([C@@H](C)CO)C[C@@H](C)[C@@H](CN(C)S(=O)(=O)c2ccc(C)cc2)OCCCC[C@@H](C)O3)cc1	none (no result: IDH1 R132H inh, T cruzi growth-1)
OC[C@@H]1Nc2ccc(C#Cc3ccc(F)cc3)cc2[C@H]2[C@@H]1CCN2Cc1nccs1	T cruzi growth-1 104 (no result: IDH1 R132H inh) | T cruzi growth-2 98 | T cruzi growth-3 105 | NIH3T3 tox 37 | NIH3T3 tox 2 105
Cc1ccc(S(=O)(=O)N(C)C[C@@H]2OCCCC[C@@H](C)Oc3ccc(NS(=O)(=O)c4ccc(Cl)cc4)cc3C(=O)N([C@@H](C)CO)C[C@H]2C)cc1	none (no result: IDH1 R132H inh)
CO[C@H](CN(C)Cc1ccc(-c2ccccn2)cc1)[C@@H](C)CN(C(=O)Nc1ccc(F)cc1)[C@H](C)CO	none
CC(C)C(=O)Nc1ccc2c(c1)C(=O)N(C)[C@H]1CC[C@H](CC(=O)Nc3ccccc3)O[C@@H]1CO2	none (no result: IDH1 R132H inh)
C[C@@H]1CN([C@H](C)CO)C(=O)c2cc(NC(=O)Nc3ccc4c(c3)OCO4)ccc2O[C@@H](C)CCCCO[C@H]1CN(C)Cc1ccc2c(c1)OCO2	none (no result: IDH1 R132H inh, T cruzi growth-1)
CN(C)C(=O)c1cccc(-c2ccc([C@H]3[C@@H](CO)N4CCCCN(C(=O)C5CCC5)C[C@@H]34)cc2)c1	T cruzi growth-1 105.3 (no result: IDH1 R132H inh) | T cruzi growth-2 inactive | T cruzi growth-3 inactive | NIH3T3 tox inactive | NIH3T3 tox 2 inactive
Cc1ccc(S(=O)(=O)N(C)C[C@@H]2OCCCC[C@@H](C)Oc3ccc(NS(=O)(=O)c4ccccc4)cc3C(=O)N([C@@H](C)CO)C[C@H]2C)cc1	none (no result: IDH1 R132H inh)
O=C(Nc1ccccc1F)N1CCCCN2[C@H](CO)[C@@H](c3ccc(/C=C/c4ccccc4)cc3)[C@H]2C1	T cruzi growth-1 104 (no result: IDH1 R132H inh) | T cruzi growth-2 97 | T cruzi growth-3 inactive | NIH3T3 tox 59 | NIH3T3 tox 2 105
C[C@H](CO)N1C[C@H](C)[C@H](CN(C)Cc2cncnc2)Oc2ncc(-c3cncnc3)cc2C1=O	none
C/C=C/c1ccc([C@@H]2[C@@H](C#N)N(c3ncc(CC)s3)[C@@H]2CO)cc1	T cruzi growth-1 inconclusive (no result: IDH1 R132H inh) | T cruzi growth-2 101 | T cruzi growth-3 107 | NIH3T3 tox inactive | NIH3T3 tox 2 38
CCC(=O)N1C[C@H](C)[C@@H](OC)CN(C)C(=O)c2cc(NC(=O)Nc3cccc(F)c3)ccc2OC[C@@H]1C	none
Cc1noc(C)c1S(=O)(=O)Nc1ccc2c(c1)C(=O)N([C@@H](C)CO)C[C@H](C)[C@H](CN(C)S(=O)(=O)c1cn(C)cn1)OCCCC[C@H](C)O2	none
CC(C)NC(=O)N1CCCCN2[C@@H](CO)[C@H](c3ccc(C#CC4CC4)cc3)[C@@H]2C1	T cruzi growth-1 inconclusive (no result: IDH1 R132H inh) | T cruzi growth-2 inactive | T cruzi growth-3 inactive | NIH3T3 tox inactive | NIH3T3 tox 2 inactive
C[C@@H]1CCCCO[C@H](CN(C)Cc2ccc(Cl)c(Cl)c2)[C@@H](C)CN([C@H](C)CO)C(=O)c2cc(NC(=O)Nc3ccc(F)cc3)ccc2O1	T cruzi growth-1 101.9 | T cruzi growth-2 inconclusive | T cruzi growth-3 107.7 | NIH3T3 tox inactive | NIH3T3 tox 2 inactive
C[C@@H]1CN([C@@H](C)CO)C(=O)c2cc(N(C)C)ccc2O[C@@H](C)CCCCO[C@H]1CN(C)Cc1ccc(C(F)(F)F)cc1	T cruzi growth-1 118.7 (no result: IDH1 R132H inh) | T cruzi growth-2 110.3 | T cruzi growth-3 108.3 | NIH3T3 tox inactive | NIH3T3 tox 2 86.6
C[C@@H]1CN([C@H](C)CO)C(=O)c2cc(NC(=O)Nc3ccccc3)ccc2O[C@@H](C)CCCCO[C@@H]1CN(C)S(=O)(=O)c1ccccc1	none
C/C=C/c1ccc([C@@H]2[C@@H](C#N)N(c3ncc(CC)s3)[C@H]2CO)cc1	T cruzi growth-1 102 (no result: IDH1 R132H inh) | T cruzi growth-2 96 | T cruzi growth-3 inactive | NIH3T3 tox inactive | NIH3T3 tox 2 53
CCn1cc(C(=O)N(C)C2CCCCC2)c2cc(OC)c(OC)cc2c1=O	none (no result: GASC1 inh, T cruzi growth-1)
CC(C)NC(=O)N(C)C[C@H]1Oc2ccc(N(C)C)cc2CC(=O)N([C@H](C)CO)C[C@H]1C	none
COc1ccc(C#Cc2ccc([C@@H]3[C@@H](CO)N4CCCCN(C(=O)Nc5ccccc5)C[C@@H]34)cc2)cc1	T cruzi growth-1 111 (no result: IDH1 R132H inh) | T cruzi growth-2 inactive | T cruzi growth-3 inactive | NIH3T3 tox inactive | NIH3T3 tox 2 102
C[C@H]1CN([C@@H](C)CO)C(=O)CCCn2cc(nn2)CO[C@@H]1CN(C)Cc1cccc(O)c1	none
C[C@@H]1CN([C@@H](C)CO)C(=O)c2cc(/C=C/c3ccccc3)cnc2O[C@H]1CN(C)S(=O)(=O)c1ccccc1F	T cruzi growth-1 123 | T cruzi growth-2 108 | T cruzi growth-3 inactive | NIH3T3 tox inactive | NIH3T3 tox 2 inconclusive
C[C@H](CO)N1C[C@H](C)[C@@H](CN(C)Cc2ccc(Cl)c(Cl)c2)Oc2ccc(NC(=O)Cc3ccccc3)cc2C1=O	none (no result: IDH1 R132H inh)
COc1ccc(S(=O)(=O)Nc2ccc3c(c2)C(=O)N([C@@H](C)CO)C[C@@H](C)[C@@H](CN(C)S(=O)(=O)c2ccc(OC)cc2)OCCCC[C@H](C)O3)cc1	none
O=C(Cc1ccccc1)N1CC[C@@H]2[C@H](CO)Nc3ccc(-c4ccc(F)cc4)cc3[C@@H]21	none (no result: IDH1 R132H inh)
CCCNC(=O)N1[C@@H](C#N)[C@H](c2ccc(C#Cc3cccc(F)c3)cc2)[C@@H]1CO	T cruzi growth-1 inconclusive (no result: IDH1 R132H inh) | T cruzi growth-2 99 | T cruzi growth-3 inactive | NIH3T3 tox inactive | NIH3T3 tox 2 inconclusive
CC(=O)N(C)C[C@@H]1Oc2cc(C#CC3CCCCC3)ccc2S(=O)(=O)N([C@@H](C)CO)C[C@H]1C	none (no result: IDH1 R132H inh)
O=C(c1ccccn1)N1CC[C@H]2[C@H](CO)Nc3ccc(-c4ccccc4)cc3[C@H]21	T cruzi growth-1 99 (no result: IDH1 R132H inh) | T cruzi growth-2 inconclusive | T cruzi growth-3 inactive | NIH3T3 tox inactive | NIH3T3 tox 2 inactive
CCN(C[C@@H]1[C@@H](c2ccccc2)[C@@H](CO)N1C(=O)COC)C(=O)NC(C)C	none (no result: IDH1 R132H inh, T cruzi growth-1)
C[C@H]1CN([C@@H](C)CO)S(=O)(=O)c2ccc(C#CCN(C)C)cc2O[C@H]1CN(C)Cc1ccccc1	T cruzi growth-1 inconclusive | T cruzi growth-2 105.4 | T cruzi growth-3 inactive | NIH3T3 tox inactive | NIH3T3 tox 2 39.4
